Records with an inconclusive call do not appear. Activity calls are given as the source filed them.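 The calls were made as follows: active = compounds raising caspase signal whose fitted half-max concentration is within ten times the top valid dose; inconclusive = flat curve with moderate caspase rise, or unreliable fit; inactive = flat near zero, too weak, or opposite direction.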
What was measured:
[1] = caspase activation in Mcl1-dependent HMC1-8 cells, dose response, selectivity assay for A1 inhibitor project, cell-based, CaspaseGlo luminescence, dry powder (AID 488885); conditions: HMC1-8 (Mcl1-dependent) caspase activation, CaspaseGlo luminescence, 4 h; at 150 µM (top of the series)
Procedure, shortened: (§1)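 Compound dosing: pin-transferred compound; material: Low-A1 HMC 1-8 human cancer cells; timing: 4 h compound exposure at 37 °C, then 1 h CaspaseGlo; measured by: luminescence with CaspaseGlo reagent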

[2] = tested on: HMC1-8 (Mcl1-dependent) caspase activation, CaspaseGlo luminescence, 4 h; assay: as above
Procedure, shortened: as §1

Compound | caspase activation [1] | AC50 [2] [µM]
C=C1[C@@H](C)[C@H]2[C@H](Cc3ccccc3)NC(=O)[C@]23[C@H](OC(C)=O)/C=C/[C@](C)(O)C(=O)[C@@H](C)C/C=C/[C@H]3[C@@H]1O | -0.0184% (inactive) | 
C=C1[C@@H](C)[C@H]2[C@H](Cc3ccccc3)NC(=O)[C@]23OC(=O)/C=C\[C@H](O)CCC[C@@H](C)C/C=C/[C@H]3[C@@H]1O | 4.5% (inactive) | 
COc1cc(/C=C(/C#N)c2nc3ccccc3[nH]2)ccc1OCC(=O)Nc1ccccc1C(C)C | 13.5% (inactive) | 
Cn1c(=NC(=O)CCl)sc2ccccc21 | -4.38% (inactive) | 
CC(C)(C)n1nc(-c2ccc(Cl)cc2)c2c(N)ncnc21 |  | 44.9
CC(=O)OC(C)(C)/C=C/C(=O)[C@](C)(O)C1[C@H](O)C[C@@]2(C)C3CC=C4C(C[C@H](O)C(=O)C4(C)C)[C@]3(C)C(=O)C[C@]12C (stereo not given in full) | 17.2% (inactive) | 
O=C(Oc1cccc(/C=N/Nc2nc(Nc3ccccc3)nc(N3CCOCC3)n2)c1)c1ccco1 | 3.81% (inactive) | 
O=C(CCl)N=c1sccn1Cc1ccccc1Cl | -18.4% (inactive) | 
Cc1ccc(Sc2c([N+](=O)[O-])c(=O)n(C)c3ccccc23)cc1 | -9.5% (inactive) | 
C/C1=C/C(=O)O[C@@H]2C[C@@H](CC[C@H](C)/C=C\CC1)O[C@@](O)(C1CSC(=O)N1)C2 (stereo not given in full) | 3.84% (inactive) | 

Reference: PubChem BioAssay AID488885 (Broad Institute, 2010)
